Measurements as given in ChEMBL document CHEMBL4732196, “Structural optimization towards promising β-methyl-4-acrylamido quinoline derivatives as PI3K/mTOR dual inhibitors for anti-cancer therapy: The in vitro and in vivo biological evaluation” (Eur J Med Chem, 2021).
Calls of active or inactive are those of the source. The calls are words filed in the database; no cut-off is given here.

Assays:
[1] = MRT(0 to t) in Sprague-Dawley rat at 5 mg/kg, po; type: ADME, organism-based; details: in vivo
Procedure, shortened: (§1)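 Male Sprague-Dawley rats (n = 3) received a single 5 mg/kg oral gavage dose formulated as a suspension in 0.5% methylcellulose. Plasma concentration-time curves were recorded and mean PK parameters derived.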

[2] = target: Serine/threonine-protein kinase mTOR (Homo sapiens, UniProt P42345); experiment: Inhibition of mTOR in human U87MG cells assessed as suppression of phosphorylation of S6 ribosomal at Ser235/236 residues at 25 nM after 3 hrs by Western blot analysis; type: cell-based; details: U87
Procedure, shortened: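 U87MG cells were seeded at 1×10^6 per well and held overnight at 37 °C, 5% CO2. They were then exposed to a range of inhibitor concentrations for 3 h at 37 °C. Phospho-Akt (Ser473, Thr308), phospho-S6 (Ser235/236) and phospho-4E-BP1 (Thr37/46) were measured by Western blot with GAPDH as loading control. Bands were quantified as mean ± SD of 3 biological replicates against untreated cells.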

[3] = Half life in Sprague-Dawley rat at 5 mg/kg, po; type: ADME, organism-based; details: in vivo
Procedure, shortened: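 Male Sprague-Dawley rats (n = 3) given a single oral gavage of 5 mg/kg as a homogeneous opaque suspension in 0.5% methylcellulose; plasma concentration-time curves used to derive mean PK parameters.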

[4] = target: AP2-associated protein kinase 1 (Homo sapiens) (UniProt Q2M2I8); experiment: Inhibition of human partial length AAK1 (G25 to L333 residues) expressed in bacterial system assessed as residual activity at 10 uM by kinome scan method relative to control
Procedure, shortened: (§2)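 KINOMEscan binding assay, test compound at 10 μM against a 52-kinase panel. % Ctrl = (compound signal − positive control signal)/(negative control signal − positive control signal) × 100, with DMSO as negative control (100%) and a positive control (0%).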

[5] = target: Cyclin-dependent kinase 18 (Homo sapiens) (UniProt Q07002); experiment: Inhibition of human full length PCTK3 (M3 to F474 residues) expressed in bacterial expression system assessed as residual activity at 10 uM by kinome scan method relative to control; procedure, shortened: as §2
U-87 MG = experiment: Growth inhibition of human U87MG cells after 72 hrs by sulforhodamine B assay; type: functional, U-87MG ATCC
[6] = target: Serine/threonine-protein kinase/endoribonuclease IRE1 (Homo sapiens) (UniProt O75460); experiment: Inhibition of human partial length ERN1 (S551 to E852 residues) expressed in mammalian expression system assessed as residual activity at 10 uM by kinome scan method relative to control; procedure, shortened: as §2
[7] = target: Cyclin-dependent kinase-like 1 (Homo sapiens) (UniProt Q00532); experiment: Inhibition of human partial length CDKL1 (M1 to I358 residues) expressed in bacterial system assessed as residual activity at 10 uM by kinome scan method relative to control; procedure, shortened: as §2
[8] = target: Tyrosine-protein kinase receptor Tie-1 (Homo sapiens) (UniProt P35590); experiment: Inhibition of human partial length TIE1 (T819 to A1138 residues) expressed in bacterial expression system assessed as residual activity at 10 uM by kinome scan method relative to control
Procedure, shortened: (§3)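 KINOMEscan competitive binding screen at 10 μM test compound against a 52-kinase panel. Output is % Ctrl = (test signal − positive control signal)/(negative control signal − positive control signal) × 100. DMSO is the negative control (100%) and the positive control is set to 0%.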

[9] = target: Serine/threonine-protein kinase PRP4 homolog (Homo sapiens) (UniProt Q13523); experiment: Inhibition of human partial length PRP4 (D657 to I1007 residues) expressed in bacterial expression system assessed as residual activity at 10 uM by kinome scan method relative to control; procedure, shortened: as §3
[10] = target: Phosphatidylinositol 4-kinase beta (Homo sapiens) (UniProt Q9UBF8); experiment: Inhibition of human partial length PIK4CB (M1 to M828 residues) expressed in mammalian expression system assessed as residual activity at 10 uM by kinome scan method relative to control; procedure, shortened: as §3
[11] = target: Activin receptor type-2B (Homo sapiens) (UniProt Q13705); experiment: Inhibition of human partial length ACVR2B (H169 to D504 residues) expressed in bacterial system assessed as residual activity at 10 uM by kinome scan method relative to control; procedure, shortened: as §2
[12] = target: Cyclin-dependent kinase-like 5 (Homo sapiens) (UniProt O76039); experiment: Inhibition of human partial length CDKL5 (M1 to S337 residues) expressed in mammalian expression system assessed as residual activity at 10 uM by kinome scan method relative to control; procedure, shortened: as §2
[13] = target: Phosphatidylinositol 4,5-bisphosphate 3-kinase catalytic subunit delta isoform (Homo sapiens) (UniProt O00329); experiment: Inhibition of human partial length PIK3CD (R108 to Q1044 residues) expressed in mammalian expression system assessed as residual activity at 10 uM by kinome scan method relative to control; procedure, shortened: as §3
[14] = target: Phosphatidylinositol 4-phosphate 3-kinase C2 domain-containing subunit beta (Homo sapiens) (UniProt O00750); experiment: Inhibition of human partial length PIK3C2B (M1 to L1634 residues) expressed in bacterial expression system assessed as residual activity at 10 uM by kinome scan method relative to control; procedure, shortened: as §2
[15] = target: Phosphatidylinositol 5-phosphate 4-kinase type-2 beta (Homo sapiens) (UniProt P78356); experiment: Inhibition of human full length PIP5K2B (M1 to T416 residues) expressed in bacterial expression system assessed as residual activity at 10 uM by kinome scan method relative to control; procedure, shortened: as §2
[16] = target: Mitotic checkpoint serine/threonine-protein kinase BUB1 (Homo sapiens) (UniProt O43683); experiment: Inhibition of human partial length BUB1 (Q724 to K1085 residues) expressed in bacterial system assessed as residual activity at 10 uM by kinome scan method relative to control; procedure, shortened: as §2
[17] = MRT(0 to infinity) in Sprague-Dawley rat at 5 mg/kg, po; type: ADME, organism-based; details: in vivo; procedure, shortened: as §1
[18] = target: Casein kinase I isoform alpha-like (Homo sapiens) (UniProt Q8N752); experiment: Inhibition of human partial length CSNK1A1L (M1 to N337 residues) expressed in bacterial expression system assessed as residual activity at 10 uM by kinome scan method relative to control; procedure, shortened: as §2
[19] = target: Cyclin-dependent kinase 11B (Homo sapiens) (UniProt P21127); experiment: Inhibition of human partial length CDC2L1 (P353 to G692 residues) expressed in bacterial system assessed as residual activity at 10 uM by kinome scan method relative to control; procedure, shortened: as §2
[20] = target: Cyclin-dependent kinase 19 (Homo sapiens) (UniProt Q9BWU1); experiment: Inhibition of human partial length CDK11 (M1 to N360 residues) expressed in bacterial system assessed as residual activity at 10 uM by kinome scan method relative to control; procedure, shortened: as §2
[21] = target: Serine/threonine-protein kinase Nek10 (Homo sapiens) (UniProt Q6ZWH5); experiment: Inhibition of human partial length NEK10 (L488 to R809 residues) expressed in mammalian expression system assessed as residual activity at 10 uM by kinome scan method relative to control; procedure, shortened: as §2
[22] = target: Ephrin type-B receptor 6 (Homo sapiens) (UniProt O15197); experiment: Inhibition of human partial length EPHB6 (Q634 to P948 residues) expressed in mammalian expression system assessed as residual activity at 10 uM by kinome scan method relative to control; procedure, shortened: as §2

Chain of Cyclin-dependent kinase-like 1 (Homo sapiens) (Q00532 whole entry, the tested form may be a part): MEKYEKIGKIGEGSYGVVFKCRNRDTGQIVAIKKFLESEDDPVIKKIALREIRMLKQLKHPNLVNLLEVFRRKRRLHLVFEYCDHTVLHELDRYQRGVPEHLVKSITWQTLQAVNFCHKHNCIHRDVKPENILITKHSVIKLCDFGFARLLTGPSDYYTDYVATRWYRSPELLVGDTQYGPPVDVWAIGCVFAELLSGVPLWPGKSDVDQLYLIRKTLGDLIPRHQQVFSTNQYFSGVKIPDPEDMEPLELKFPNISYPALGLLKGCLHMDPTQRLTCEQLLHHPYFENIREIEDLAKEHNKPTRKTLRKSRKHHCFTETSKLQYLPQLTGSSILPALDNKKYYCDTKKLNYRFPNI
Chain of Cyclin-dependent kinase-like 5 (Homo sapiens) (O76039 whole entry, the tested form may be a part, canonical isoform): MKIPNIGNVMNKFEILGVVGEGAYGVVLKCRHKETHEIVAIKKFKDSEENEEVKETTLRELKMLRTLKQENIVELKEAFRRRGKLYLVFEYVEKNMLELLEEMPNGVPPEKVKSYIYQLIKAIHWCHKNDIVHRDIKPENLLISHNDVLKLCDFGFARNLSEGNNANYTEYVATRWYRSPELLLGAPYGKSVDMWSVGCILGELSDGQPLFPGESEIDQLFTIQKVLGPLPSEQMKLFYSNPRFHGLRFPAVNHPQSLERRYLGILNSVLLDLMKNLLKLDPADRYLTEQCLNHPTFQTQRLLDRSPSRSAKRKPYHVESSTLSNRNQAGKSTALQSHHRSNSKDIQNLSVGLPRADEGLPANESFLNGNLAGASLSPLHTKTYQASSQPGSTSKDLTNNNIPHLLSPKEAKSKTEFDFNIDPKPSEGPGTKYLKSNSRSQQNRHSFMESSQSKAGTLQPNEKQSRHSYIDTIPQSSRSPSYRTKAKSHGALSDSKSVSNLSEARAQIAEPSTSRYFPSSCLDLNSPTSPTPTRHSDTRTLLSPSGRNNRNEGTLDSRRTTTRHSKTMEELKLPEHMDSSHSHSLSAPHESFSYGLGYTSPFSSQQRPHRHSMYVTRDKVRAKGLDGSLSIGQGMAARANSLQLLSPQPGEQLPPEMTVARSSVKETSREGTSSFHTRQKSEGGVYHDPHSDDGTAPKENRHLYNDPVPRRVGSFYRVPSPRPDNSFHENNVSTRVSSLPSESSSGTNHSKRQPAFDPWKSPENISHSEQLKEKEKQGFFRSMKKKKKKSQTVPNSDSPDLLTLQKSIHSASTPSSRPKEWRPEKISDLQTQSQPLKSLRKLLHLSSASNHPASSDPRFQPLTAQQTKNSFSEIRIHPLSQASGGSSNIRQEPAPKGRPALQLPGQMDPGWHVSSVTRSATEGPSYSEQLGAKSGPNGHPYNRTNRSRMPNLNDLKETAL
Chain of Serine/threonine-protein kinase Nek10 (Homo sapiens) (Q6ZWH5 whole entry, the tested form may be a part): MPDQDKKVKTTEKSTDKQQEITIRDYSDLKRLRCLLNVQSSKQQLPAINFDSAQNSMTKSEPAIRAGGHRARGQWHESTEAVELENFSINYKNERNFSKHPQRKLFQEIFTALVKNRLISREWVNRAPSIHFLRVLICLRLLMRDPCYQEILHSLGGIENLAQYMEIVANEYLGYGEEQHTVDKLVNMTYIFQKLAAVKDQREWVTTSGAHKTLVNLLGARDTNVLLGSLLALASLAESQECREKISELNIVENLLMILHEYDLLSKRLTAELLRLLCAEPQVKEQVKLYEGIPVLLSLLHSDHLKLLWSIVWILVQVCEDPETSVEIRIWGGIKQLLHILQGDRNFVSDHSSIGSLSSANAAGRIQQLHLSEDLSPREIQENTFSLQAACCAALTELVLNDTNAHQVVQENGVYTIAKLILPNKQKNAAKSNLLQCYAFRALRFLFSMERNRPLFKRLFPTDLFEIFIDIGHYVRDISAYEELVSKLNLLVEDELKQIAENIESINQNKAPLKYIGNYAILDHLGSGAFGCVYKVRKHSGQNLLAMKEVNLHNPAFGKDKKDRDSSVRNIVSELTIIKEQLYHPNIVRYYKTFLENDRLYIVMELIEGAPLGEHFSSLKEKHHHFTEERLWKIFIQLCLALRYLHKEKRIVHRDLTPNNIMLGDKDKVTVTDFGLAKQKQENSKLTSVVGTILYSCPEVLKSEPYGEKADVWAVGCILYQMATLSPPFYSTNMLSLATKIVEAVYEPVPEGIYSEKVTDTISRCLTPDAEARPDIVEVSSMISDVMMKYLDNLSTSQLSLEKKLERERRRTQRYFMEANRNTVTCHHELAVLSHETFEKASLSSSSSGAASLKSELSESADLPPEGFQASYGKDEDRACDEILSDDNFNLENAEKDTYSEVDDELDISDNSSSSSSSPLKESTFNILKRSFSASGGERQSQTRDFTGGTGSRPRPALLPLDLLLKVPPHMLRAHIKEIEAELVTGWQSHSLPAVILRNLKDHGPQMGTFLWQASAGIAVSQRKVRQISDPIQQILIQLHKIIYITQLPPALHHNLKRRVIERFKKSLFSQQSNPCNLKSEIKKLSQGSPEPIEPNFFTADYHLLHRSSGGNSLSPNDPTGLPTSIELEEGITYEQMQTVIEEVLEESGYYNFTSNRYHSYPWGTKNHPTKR
Chain of Cyclin-dependent kinase 11B (Homo sapiens) (P21127 whole entry, the tested form may be a part): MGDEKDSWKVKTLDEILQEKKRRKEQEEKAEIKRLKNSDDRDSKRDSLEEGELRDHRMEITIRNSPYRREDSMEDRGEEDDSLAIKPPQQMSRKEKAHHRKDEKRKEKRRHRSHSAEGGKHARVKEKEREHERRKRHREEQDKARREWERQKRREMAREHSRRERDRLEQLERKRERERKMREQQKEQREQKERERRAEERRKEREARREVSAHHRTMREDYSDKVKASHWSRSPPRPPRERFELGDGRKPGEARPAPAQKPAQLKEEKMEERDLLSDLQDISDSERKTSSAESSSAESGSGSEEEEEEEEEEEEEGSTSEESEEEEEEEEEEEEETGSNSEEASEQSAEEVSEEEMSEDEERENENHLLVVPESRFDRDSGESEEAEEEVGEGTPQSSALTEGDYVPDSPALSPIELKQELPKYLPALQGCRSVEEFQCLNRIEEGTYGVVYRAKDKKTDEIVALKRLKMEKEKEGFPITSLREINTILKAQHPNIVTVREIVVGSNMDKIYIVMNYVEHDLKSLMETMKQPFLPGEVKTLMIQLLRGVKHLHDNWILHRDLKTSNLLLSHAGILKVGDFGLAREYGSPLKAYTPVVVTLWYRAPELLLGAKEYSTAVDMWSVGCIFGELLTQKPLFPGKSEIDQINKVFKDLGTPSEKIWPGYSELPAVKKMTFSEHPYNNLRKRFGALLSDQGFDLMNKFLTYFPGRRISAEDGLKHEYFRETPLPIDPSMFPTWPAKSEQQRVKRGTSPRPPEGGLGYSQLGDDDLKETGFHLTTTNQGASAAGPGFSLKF
Chain of Phosphatidylinositol 5-phosphate 4-kinase type-2 beta (Homo sapiens) (P78356 whole entry, the tested form may be a part): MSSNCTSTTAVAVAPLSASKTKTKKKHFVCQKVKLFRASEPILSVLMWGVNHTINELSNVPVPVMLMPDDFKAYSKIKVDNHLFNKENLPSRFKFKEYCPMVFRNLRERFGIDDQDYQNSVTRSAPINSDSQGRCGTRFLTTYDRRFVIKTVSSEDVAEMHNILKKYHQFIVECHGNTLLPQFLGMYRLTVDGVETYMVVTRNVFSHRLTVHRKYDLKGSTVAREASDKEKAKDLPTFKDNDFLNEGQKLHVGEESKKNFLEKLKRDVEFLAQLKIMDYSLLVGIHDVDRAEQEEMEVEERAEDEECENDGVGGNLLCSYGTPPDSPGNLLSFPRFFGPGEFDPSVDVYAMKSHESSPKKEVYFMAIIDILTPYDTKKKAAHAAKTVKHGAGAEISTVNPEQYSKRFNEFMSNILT
Chain of Cyclin-dependent kinase 18 (Homo sapiens) (Q07002 whole entry, the tested form may be a part): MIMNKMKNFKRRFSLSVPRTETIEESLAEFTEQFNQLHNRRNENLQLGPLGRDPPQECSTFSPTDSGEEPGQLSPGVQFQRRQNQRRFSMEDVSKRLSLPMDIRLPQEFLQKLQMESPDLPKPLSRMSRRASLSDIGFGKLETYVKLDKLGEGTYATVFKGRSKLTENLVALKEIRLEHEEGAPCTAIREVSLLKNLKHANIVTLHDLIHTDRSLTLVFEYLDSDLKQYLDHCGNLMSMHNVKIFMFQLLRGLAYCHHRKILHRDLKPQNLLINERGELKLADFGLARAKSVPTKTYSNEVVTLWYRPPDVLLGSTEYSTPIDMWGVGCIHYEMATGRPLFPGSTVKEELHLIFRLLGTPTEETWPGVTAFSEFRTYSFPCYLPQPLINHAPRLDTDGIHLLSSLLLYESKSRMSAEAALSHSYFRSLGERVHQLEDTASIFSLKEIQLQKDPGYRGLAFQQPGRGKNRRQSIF
Chain of Activin receptor type-2B (Homo sapiens) (Q13705 whole entry, the tested form may be a part): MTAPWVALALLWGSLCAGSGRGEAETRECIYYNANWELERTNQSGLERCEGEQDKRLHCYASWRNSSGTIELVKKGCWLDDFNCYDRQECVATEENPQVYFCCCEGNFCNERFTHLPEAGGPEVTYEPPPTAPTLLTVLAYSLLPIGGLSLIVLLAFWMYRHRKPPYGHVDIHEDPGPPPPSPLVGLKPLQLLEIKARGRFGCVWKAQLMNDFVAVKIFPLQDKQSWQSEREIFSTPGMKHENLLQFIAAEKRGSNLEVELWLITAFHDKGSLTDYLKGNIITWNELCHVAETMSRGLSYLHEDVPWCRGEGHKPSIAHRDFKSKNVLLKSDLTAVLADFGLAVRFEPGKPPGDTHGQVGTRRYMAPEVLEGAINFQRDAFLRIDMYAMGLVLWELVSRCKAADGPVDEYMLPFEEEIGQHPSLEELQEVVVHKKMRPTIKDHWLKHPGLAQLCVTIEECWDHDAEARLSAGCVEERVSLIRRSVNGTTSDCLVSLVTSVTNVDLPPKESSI
Chain of Casein kinase I isoform alpha-like (Homo sapiens) (Q8N752 whole entry, the tested form may be a part, canonical isoform): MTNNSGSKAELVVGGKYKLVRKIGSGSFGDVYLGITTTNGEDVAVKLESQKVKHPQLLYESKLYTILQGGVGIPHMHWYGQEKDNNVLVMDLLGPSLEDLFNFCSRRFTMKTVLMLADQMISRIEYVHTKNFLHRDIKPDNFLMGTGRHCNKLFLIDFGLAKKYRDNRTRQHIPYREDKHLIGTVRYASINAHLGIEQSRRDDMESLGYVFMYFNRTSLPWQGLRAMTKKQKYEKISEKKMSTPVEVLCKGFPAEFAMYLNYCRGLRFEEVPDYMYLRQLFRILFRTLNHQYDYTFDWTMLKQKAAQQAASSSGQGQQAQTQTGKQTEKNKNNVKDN

COc1ncc(-c2ccc3nccc(/C(C)=C/C(=O)N4CCN(C)CC4)c3c2)cc1NS(=O)(=O)c1ccc(F)cc1F
MRT last [1]: 1.9 h
inhibition [2]: Active
half-life [3]: 1.85 h
Activity [4]: 44%
Activity [5]: 78%
GI50 (U-87 MG): 140 nM
Activity [6]: 54%
Activity [7]: 82%
Activity [8]: 71%
Activity [9]: 100%
Activity [10]: 0.55%
Activity [11]: 100%
Activity [12]: 69%
Activity [13]: 0%
Activity [14]: 0%
Activity [15]: 9.4%
Activity [16]: 91%
MRT inf [17]: 2.57 h
Activity [18]: 84%
Activity [19]: 93%
Activity [20]: 95%
Activity [21]: 61%
Activity [22]: 11%
